Measurements reported in the array DNA melting data of Ke et al. (doi:10.1101/2024.01.08.574731).

How the values were obtained:
[1] = melting temperature; fluorescence melt of hairpins on a sequencing array, two-state fit, raised by 9.35 °C to match UV melts; settings: sodium 0.088 M
How it was run: (§1)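 Melting temperature and folding enthalpy were obtained by bootstrapped two-state fitting. Fits used Cy3 fluorescence of library hairpins with annealed Cy3 and quencher oligos on a sequenced MiSeq flow cell, imaged in 50 mM Na-HEPES pH 8.0, 25 mM NaCl in 2.5 °C steps up to 60 °C and normalised to pre-quench Cy3 and control constructs. Four replicates were combined by inverse-variance weighting, and fitted temperatures were raised by 9.35 °C to match UV melts.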

[2] = folding enthalpy; higher = less favourable; fluorescence melt of hairpins on a sequencing array, two-state fit; settings: sodium 0.088 M
How it was run: as §1

Sequence | Tm [1] [°C] | folding enthalpy [2] [kcal/mol]
GGAAATCCGAAAGGATCC (((..(((....)))))) | 35.4 | -13.1
GGAAATCGAAAGATGTCC (((.(((....))).))) | 40.9 | -29
GGAACACGAAAGTGCTCC (((.(((....))).))) | 50.2 | -40.7
GGAACACGAAAGTGTCC (((.(((....)))))) | 52 | -23.5
GGAACAGCGAAAGCTTCC (((..(((....)))))) | 35.5 | -18.4
GGAACCCGAAAGGGGTCC (((.(((....))).))) | 68.2 | -30.4
GGAACCGAAAGGTAATCC ((((((....)))..))) | 26.8 | -9.87
GGAACCGAAAGGTACTCC ((((((....)))..))) | 33.3 | -12.6
GGAACCGAAAGGTGTTCC ((((((....)))..))) | 40.5 | -17.6
GGAACGACGAAAGTCTCC (((..(((....)))))) | 27.6 | -10.9
GGAACGGGAAACCGCTCC (((.(((....))).))) | 48.7 | -28.1
GGAACTCGAAAGAGGTCC (((.(((....))).))) | 60 | -39
GGAAGACGAAAGTCTCC (((.(((....)))))) | 52.3 | -20.9
GGAAGAGCGAAAGCTTCC (((..(((....)))))) | 43.8 | -16.1
GGAAGCGAAAGCTAATCC ((((((....)))..))) | 26.7 | -12
GGAAGCGAAAGCTCCTCC ((((((....)))..))) | 51.3 | -16.8
GGAAGCGAAAGCTCTCC ((((((....))).))) | 43.5 | -16.2
GGAAGCGAAAGCTGTTCC ((((((....)))..))) | 36.5 | -12.1
GGAAGCGAAAGCTTGTCC ((((((....)))..))) | 35.8 | -10.3
GGAAGCGCGAAAGCGTCC (((..(((....)))))) | 37.3 | -9.67
GGAAGCGGAAACGCCTCC (((.(((....))).))) | 45.6 | -20
GGAAGGCCGAAAGGCTCC (((..(((....)))))) | 34.6 | -11.9
GGAAGGGGAAACCCCTCC (((.(((....))).))) | 45 | -21.1

Sequence | Tm [1] [°C] | folding enthalpy [2] [kcal/mol]
GGAAGGGGAAACCCTCCC ((.((((....)))).)) | 41.1 | -21
GGAAGGGGAAACCCTTCC (((((((....))))))) | 64.4 | -35.1
GGAAGGGGAAACCTTTCC ((((.((....)).)))) | 43.3 | -23.4
GGAAGTGGAAACGCTTCC (((((.(....).))))) | 50.8 | -41.7
GGAATCCGAAAGGAATCC (((.(((....))).))) | 48.7 | -31.2
GGAATCCGAAAGGAGTCC (((.(((....))).))) | 55.8 | -42.5
GGAATCGAAAGATCCTCC ((((((....)))..))) | 42.7 | -21.4
GGAATCGGAAACGGTTTC (.((.((....)).)).) | 32.4 | -26.3
GGAATGCGAAAGCACTCC (((.(((....))).))) | 48.3 | -23.6
GGAATGGAAACATTCC ((((((....)))))) | 53.1 | -44.9
GGAATGGGAAACCATTTC (.(((((....))))).) | 42.2 | -34.4
GGAATTGGAAACGATTCC (((((.(....).))))) | 45.6 | -34.4
GGACAAGGAAACCTGTCC (((((.(....).))))) | 47.2 | -31.4
GGACACCGAAAGGTCTCC (((.(((....))).))) | 40 | -23.8
GGACACCGAAAGGTTCC (((.(((....)))))) | 48.6 | -25.6
GGACACGAAAGTGAATCC ((((((....)))..))) | 32.9 | -15.9
GGACACGAAAGTGGGTCC ((((((....)))..))) | 48.7 | -19.9
GGACACGGAAACATGTCC (((((.(....).))))) | 44 | -33
GGACACGGAAACGTGCCC ((.((((....)))).)) | 54.5 | -27.9
GGACAGCGAAAGCTCTCC (((.(((....))).))) | 38.4 | -18.3
GGACAGGGAAACCTGCCC ((.((((....)))).)) | 48.2 | -22.3
GGACATGAAAATGTCC ((((((....)))))) | 61.7 | -34.7
GGACATGGAAACATGCCC ((.((((....)))).)) | 47.4 | -23.4
